Hits are enriched below; roughly 0.72% of the tested compounds scored in any of these assays.
DTT redox prof: compounds producing H2O2 with reducing agent – biochemical, NIH compound library profiling, artefact control for MLSCN library redox annotation, primary screen | DTT-dependent redox cycling H2O2, phenol red/HRP absorbance; 100% = 100 µM peroxide control, 0% = buffer | AID 878, 2007 | 0.03% of 200,000 active | activation, % at 10 µM;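 active means activation of at least 50% relative to the plate's high and low controls in the primary single-dose screen; inactive means activation below 50%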;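 further: compound incubated with DTT at 0.8 mM final as the reducing agent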
GSH bead fluor: compound fluorescence on glutathione beads, profiling panel, artefact control, biophysical, 488/530 nm, flow cytometry; fluorescence (KMESF) at 10 µM; GSH beads flow cytometry, compound fluorescence 488/530 nm; hits give high values; 0.25% of 190,000 active; in the data active means fluorescence above about 89;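 further: glutathione beads carrying GST-tagged Bcl family fusion proteins plus one bare bead set; values are compound well signal with DMSO vehicle wells as background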
ABCB1 inh: ABCB1 efflux pump inhibitors, primary screen, cell-based, multiplex, flow cytometry, ABCG2 counter-screen; ATP-dependent translocase ABCB1 (Homo sapiens), P08183; CCRF-Adr cells, JC-1 efflux; inhibition, % at 6.6 µM; 0.067% of 190,000 active; AID 1326, 2008; in the data active means inhibition above about 40%;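 further: 0% = vehicle and 100% = reference inhibitor; higher value means more JC-1 retained so stronger ABCB1 efflux block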
Avidin bead fluor: green autofluorescence of compounds with avidin beads – biophysical, 488/530 nm, flow cytometry, artefact control, profiling panel; 0.38% of 220,000 active; compound fluorescence 488/530 nm; hits give high values; AID 1775, 2009; fluorescence (KMESF) at 10 µM; in the data active means fluorescence above about 47
ABCG2 inh: ABCG2 efflux pump inhibitors, primary screen, multiplex with ABCB1, IgMXP3 cells, flow cytometry | 0.1% of 190,000 active | inhibition, % at 6.6 µM | Broad substrate specificity ATP-binding cassette transporter ABCG2 (Homo sapiens), Q9UNQ0 | JC-1 efflux | AID 1325, 2008;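 active means inhibition above 80%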;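 further: 0% = DMSO and 100% = nicardipine control wells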
Target sequence (Q9UNQ0 whole entry, looked up): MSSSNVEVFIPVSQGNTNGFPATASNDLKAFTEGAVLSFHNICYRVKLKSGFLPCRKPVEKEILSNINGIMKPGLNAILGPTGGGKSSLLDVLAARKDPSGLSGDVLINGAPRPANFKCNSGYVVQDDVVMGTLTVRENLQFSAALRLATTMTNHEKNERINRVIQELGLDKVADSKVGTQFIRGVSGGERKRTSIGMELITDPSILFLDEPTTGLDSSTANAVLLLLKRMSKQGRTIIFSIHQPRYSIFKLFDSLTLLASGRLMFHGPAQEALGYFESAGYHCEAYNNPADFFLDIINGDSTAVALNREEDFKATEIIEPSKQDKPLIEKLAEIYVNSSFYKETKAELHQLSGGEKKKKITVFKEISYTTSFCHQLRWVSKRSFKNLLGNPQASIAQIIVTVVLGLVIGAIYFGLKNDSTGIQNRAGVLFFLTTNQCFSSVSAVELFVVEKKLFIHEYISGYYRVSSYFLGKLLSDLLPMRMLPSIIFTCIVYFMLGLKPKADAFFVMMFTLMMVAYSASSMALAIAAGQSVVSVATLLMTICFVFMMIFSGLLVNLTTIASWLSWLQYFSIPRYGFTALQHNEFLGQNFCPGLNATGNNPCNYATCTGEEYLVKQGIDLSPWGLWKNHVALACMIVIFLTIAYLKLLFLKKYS
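Test system: ABCG2 IgMXP3 and barcoded ABCB1 CCRF-Adr cell mix; Schedule: cells with compound and JC-1, 10 min at 25 °C, rotating, no wash; Technique: flow cytometry of retained JC-1 fluorescence; Measure: % inhibition of efflux relative to nicardipine and DMSO; Controls: nicardipine high and DMSO low controls.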
Numbers without * were called inactive; x = not tested or not shown.

SMILES	DTT redox prof	GSH bead fluor	ABCB1 inh	Avidin bead fluor	ABCG2 inh
COC(=O)COc1cc(C)cc2oc(=O)c(CC(=O)OC)c(C)c12	0	24	1	60*	8
Cc1nnc(SCC(=O)NCC2CCCO2)n1-c1ccccc1 (stereo not given)	-1	273*	0	9	-1
Cn1c(Cn2c(=O)sc3ccccc32)nnc1SCC(=O)NCc1ccco1	2	16	1	26	4
CC1CCc2c(sc(NC(=O)c3ccccc3C(=O)O)c2C#N)C1 (stereo not given)	0	41	0	64*	-1
CCOc1ccc(/C(O)=C2\C(=O)C(=O)N(c3cc(C)on3)C2c2ccccc2OC)cc1 (stereo not given)	1	15	0	76*	7
N/C(=N\N=C\c1ccc(Br)o1)c1nonc1N	x	x	x	6	x
O=C(O)/C=C/c1ccccc1Oc1ccccc1	2	30	0	88*	1
COc1ccc(NC(=O)CC2CCCC2)cc1S(=O)(=O)N1CCCCC1	0	9	0	5	2
O=C(COC(=O)CCc1nc2ccccc2c(=O)[nH]1)Nc1ccc(Cl)cn1	x	x	x	49*	x
O=S(=O)(c1cccs1)n1nnc2ccccc21	-1	35	0	5	-1
CCN(CC)S(=O)(=O)c1ccc2oc(C(=O)NC(C)C)c(C)c2c1	0	21	9	16	94*
COC1=C(OC)c2ccccc2C(C(=O)O)N/C1=C(/C)Nc1ccncc1 (stereo not given)	-1	267*	0	9	1
C/C(=N\NC(=O)CSc1nc2ccccc2s1)c1ccco1	0	408*	1	29	-4
CCN(CC)CCNC(=O)c1ccccc1C(=O)c1ncc[nH]1	0	19	0	107*	1
CC(C)(C)c1ccc(C(=O)Nc2cccc([N+](=O)[O-])c2)cc1	0	12	11	4	116*
O=c1cc(CN2CC(O)Cc3ccc4ccccc4c32)nc2sccn12 (stereo not given)	0	15	0	9	7
COc1cccc(C(=O)N2CCN(C(=O)Cc3ccccc3)CC2)c1	0	22	0	54*	0
COc1ccccc1/C=C/C=C1\Oc2c(ccc(O)c2CN2CCN(CCO)CC2)C1=O	0	15	4	127*	5
CNC(=O)CC12CC3CC(CC(C3)C1)C2	2	261*	0	6	0
CC(C)C1Oc2cc3oc(=O)ccc3cc2C1=O (stereo not given)	0	23	0	4	0
O=C1CSc2ccc(C(=O)O)cc2N1	-1	24	1	10	1
O=C(Nc1ccc(S(=O)(=O)N2CCCC2)cc1)N1c2ccccc2Sc2ccccc21	3	24	0	77*	0
O=S(=O)(c1ccc(Br)s1)N1CCc2ccccc2C1	3	26	1	48*	1
O=C(N/N=C/C1CC=CCC1)c1cc(-c2cccnc2)nc2ccccc12 (stereo not given)	0	14	1	21	2
O=S(=O)(N1CCCCC1)n1nnc2ccccc21	-4	10	0	49*	1
SMILES	DTT redox prof	GSH bead fluor	ABCB1 inh	Avidin bead fluor	ABCG2 inh
CCCOC(=O)c1ccc(NC(=O)C2C3C=CC(O3)C2C(=O)O)cc1 (stereo not given)	-1	244*	0	4	0
COc1cc(-c2csc(N3CCOCC3)n2)cc(OC)c1OC	2	263*	1	7	6
CCOC(=O)CSc1nc2cc3c(cc2cc1C#N)OCO3	0	16	0	35	0
CC1CCCC(C)N1C(=O)COc1ccc([N+](=O)[O-])cc1Cl (stereo not given)	0	17	4	7	13
CCOC(=O)c1sc(NC(=O)CSc2n[nH]c(-c3ccccc3)n2)c(C#N)c1C	0	17	0	3	-1
N#CC(C(=O)Nc1cccc(Cl)c1)=C1Nc2ccccc2N1	0	17	0	34	3
CC(=O)NC1(C(F)(F)F)NC(=O)N(CC(C)C)C1=O (stereo not given)	0	16	0	53*	0
O=C(O)CCC(=O)Nc1ccc(S(=O)(=O)NCCc2ccccc2)cc1	x	x	x	6	x
CC(C)CCNC(=O)CCSCCC(=O)NCCC(C)C	0	12	0	15	11
N#Cc1ccc(Cl)cc1NC(=O)COC(=O)c1ccc2c(c1)OCCO2	-2	16	0	66*	2
O=C(Nc1cc(Cl)ccc1Cl)c1ccc(-c2ccccc2)cc1	0	13	0	13	1
O=C(O)C(Cc1cc2ccccc2[nH]1)N1C(=O)C2CC=C(Cl)CC2C1=O (stereo not given)	2	117*	1	7	2
O=c1c2ccccc2nc(/C=C/c2ccc3c(c2)OCO3)n1CCCO	-1	12	0	107*	0
Cc1ccc(NS(=O)(=O)c2ccc3c(c2)NC(=O)CC(=O)N3)cc1C	0	26	1	58*	2
Cc1occc1C(=O)NN=C1C2CC3CC(C2)CC1C3	1	105*	0	8	0
Cc1ccc(OCCn2nc3ccccc3n2)c(C)c1	1	8	0	154*	9
O=C1CC(/C=C/c2ccncc2)=Nc2ccccc2N1	-2	24	0	99*	2
Cc1nc2cc(NC(=O)N3CC4(C)CC3CC(C)(C)C4)ccc2n1C (stereo not given)	21	19	0	48*	0
Cc1cc(C)cc(NC(=O)C(OC(=O)c2sccc2C)c2ccccc2)c1 (stereo not given)	1	10	1	5	14
O=C(NCc1ccc(F)cc1)c1cnc(-c2ccccn2)nc1C(F)(F)F	0	62	1	10	2
COc1ccc(CNC(=O)C2CCC(CNc3nc(=S)[nH]c4ccccc34)CC2)cc1 (stereo not given)	0	11	-1	11	10
COC(=O)CCC(=O)NNC(=O)c1ccc(Cl)cc1Cl	1	42	1	113*	1
COc1ccccc1N1CCN(C(=O)CSc2nc(-c3ccccc3)cc(=O)[nH]2)CC1	-1	22	1	29	65
CCN1CCN(c2nc(-c3ccccn3)nc3ccccc23)CC1	-4	7	1	24	1
Cc1ccc(C(=O)Nc2ccc(S(=O)(=O)N3CCOCC3)cc2)cc1	0	22	0	227*	1
CCOCCCn1c(=N)c(C(=O)Nc2cc(C)on2)cc2c(=O)n3ccccc3nc21	1	x	x	x	x
CCn1c(SCC(=O)N2CCCCC2C)nnc1-c1ccc(S(=O)(=O)N2CCN(C)CC2)cc1 (stereo not given)	0	264*	0	7	0
Cc1cc(C)c(C)c(S(=O)(=O)NCc2ccc(C(=O)N3CCCCC3)cc2)c1C	0	71	1	7	0
